Measured values taken from paper PMC10499415 (Clinical and Translational Science, 2023).
Where two headings read alike, the source gives them in different places.

Key:
[1] = Phase I hepatic impairment study: safety and tolerability; type: in vivo, human
In short: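 Adults with chronic, stable hepatic impairment graded by Child-Pugh score (mild 5–6, moderate 7–9, severe 10–15), plus healthy controls matched on age, BMI and sex. All received a single oral 20 mg dose of test compound with ~240 mL water after an overnight fast of ≥10 h. Inpatient from day −1 to day 4, with repeated clinical and laboratory safety evaluations through day 4. AEs were queried by contact ~14 days post-dose.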

[2] = set-up: AUC0–t / AUC0–inf: unit not given beside the values; conditions: cited from earlier work
[3] = cited from earlier work
[4] = cited from earlier work; remark: listed apart in the source
[5] = for AUC0–24 GMR (90% CI) / AUC0–inf GMR (90% CI) / C max GMR (90% CI): GMR = 100 × (test/reference); for increase in AUC0–inf compared with matched controls / increase in C max compared with matched controls: single oral 20 mg
cytochrome P450 (CYP450) = conditions: in vitro; cited from earlier work
[6] = set-up: unit not given beside the values; conditions: subjects who received futibatinib alone; cited from earlier work
[7] = healthy male adults; cited from earlier work
clinical = conditions: human, in vivo, po, 20 mg, T max
[8] = healthy subjects, fasted conditions
[9] = hepatic impairment groups vs overall healthy control group, range over groups
[10] = mild HI vs matched healthy control
[11] = mild HI vs overall healthy control cohort
[12] = moderate HI vs matched healthy control
[13] = moderate HI vs overall healthy control cohort
[14] = severe HI vs matched healthy control
[15] = severe HI vs overall healthy control cohort

For `C=CC(=O)N1CC[C@H](n2nc(C#Cc3cc(OC)cc(OC)c3)c3c(N)ncnc32)C1` [futibatinib, Futibatinib], the laboratory results ([1]; all cohorts) was “No unexpected findings or remarkable trends”, the “study discontinuations due to TEAEs” value ([1]; all cohorts) was “no study discontinuations” and the “total TEAEs reported (all grade 1)” value ([1]; all cohorts, 38 participants) was “four”. The “participants reporting TEAEs” value ([1]; moderate hepatic impairment cohort) was “No participants”, the “participants reporting TEAEs” value ([1]; severe hepatic impairment cohort) was “No participants” and the tolerability ([1]; single oral 20 mg, all groups) was “well‐tolerated”. The “median T max” value ([2]; fed conditions) was 4.0 h, the “bioavailability lower under fed versus fasted conditions” value ([2]; fed versus fasted) was 11.2% and the “AUC0–inf” value [2, 8] was 625.7. For the same compound, the “AUC0–t” value [2, 8] was 617.8, the accumulation ([3]; after repeat once daily doses) was “no accumulation” and the “mean half‐life” value ([3]; patients with cancer and healthy subjects) was ~ 3 h. For the same compound, the “dose proportionality of exposure” value ([3]; up to 80 mg) was “Dose‐proportional exposure increases”, the “impact of futibatinib on the PKs of CYP3A substrates” value [4] was “no impact” and the futibatinib exposure increase ([4]; co‐administered with itraconazole) was 40%–50%. For the same compound, the futibatinib exposure decrease ([4]; co‐administered with rifampin) was 50%–60%, the “geometric mean C max greater than in corresponding matched healthy control group” value ([5]; across the hepatic impairment groups) was 10%–43% and the “geometric mean AUC greater than in corresponding matched healthy control group” value ([5]; across the hepatic impairment groups, AUC0–24, AUC0–t, AUC0–inf) was 17%–21%. For the same compound, the “mean percentage of AUC0–inf extrapolated” value ([5]; all groups) was under 2%, the “GMRs for AUC” value [5, 9] was 85.9% to 122.5% and the “GMRs for C max” value [5, 9] was 113.5% to 117.9%. For the same compound, the “AUC0–24 GMR (90% CI)” value [5, 10] was 121.19 (74.27–197.74) %, the “AUC0–inf GMR (90% CI)” value [5, 10] was 120.79 (73.89–197.47) % and the “C max GMR (90% CI)” value [5, 10] was 142.53 (103.42–196.44) %. For the same compound, the “AUC0–24 GMR (90% CI)” value [5, 11] was 85.92 (54.94–134.38) %, the “AUC0–inf GMR (90% CI)” value [5, 11] was 85.66 (54.70–134.15) % and the “C max GMR (90% CI)” value [5, 11] was 113.52 (82.50–156.21) %. The “increase in futibatinib exposure versus healthy matched controls” value ([5]; mild hepatic impairment) was 21%–43%, the “increase in AUC0–inf compared with matched controls” value (“increase in AUC0–inf” for short) ([5]; mild hepatic impairment) was 21% and the “increase in C max compared with matched controls” value (shortened to “increase in C max”) ([5]; mild hepatic impairment) was 43%. For the same compound, the “AUC0–24 GMR (90% CI)” value [5, 12] was 119.62 (54.08–264.61) %, the “AUC0–inf GMR (90% CI)” value [5, 12] was 119.61 (53.90–265.45) % and the “C max GMR (90% CI)” value [5, 12] was 114.85 (75.38–175.00) %. The “AUC0–24 GMR (90% CI)” value [5, 13] was 122.20 (64.51–231.48) %, the “AUC0–inf GMR (90% CI)” value [5, 13] was 122.49 (64.50–232.63) % and the “C max GMR (90% CI)” value [5, 13] was 117.90 (82.04–169.44) %. The “increase in futibatinib exposure versus healthy matched controls” value ([5]; moderate hepatic impairment) was 15%–20%, the “increase in AUC0–inf” value ([5]; moderate hepatic impairment) was 20% and the “increase in C max” value ([5]; moderate hepatic impairment) was 15%. For the same compound, the “AUC0–24 GMR (90% CI)” value [5, 14] was 116.91 (57.52–237.60) %, the “AUC0–inf GMR (90% CI)” value [5, 14] was 118.23 (57.79–241.87) % and the “C max GMR (90% CI)” value [5, 14] was 109.64 (66.62–180.44) %. The “AUC0–24 GMR (90% CI)” value [5, 15] was 117.62 (67.44–205.13) %, the “AUC0–inf GMR (90% CI)” value [5, 15] was 118.57 (67.46–208.38) % and the “C max GMR (90% CI)” value [5, 15] was 117.78 (87.42–158.68) %. For the same compound, the “increase in AUC0–inf” value ([5]; severe hepatic impairment) was 18%, the “increase in C max” value ([5]; severe hepatic impairment) was 10% and the “increase in futibatinib exposure versus healthy matched controls” value ([5]; severe mild hepatic impairment (so in the source)) was 10%–18%. The “contribution of CYP450–related metabolism to the overall metabolism” value (cytochrome P450 (CYP450)) was ~ 50%, the “AUC0–inf” value [6] was 941 and the “AUC0–t” value [6] was 934.0. For the same compound, the “total amount of unchanged futibatinib in urine and feces” value [7] was “negligible” and the Tmax (clinical) was 1.75 h.
